Data as given in ChEMBL document CHEMBL3244396, “Synthesis and antileukemic activity of 5-substituted 2,3-dihydro-6,7-bis(hydroxymethyl)-1H-pyrrolizine diesters” (J Med Chem, 1977).

Experiments:
Mus musculus [1] = test: Toxicity in male CDF1 mouse allografted with mouse P388 cells assessed as animal survival at 12.5 mg/kg, ip administered daily for 9 days as Klucel suspension starting 24 hrs after tumor inoculation; type: organism-based; set-up: dose 12.5 mg/kg, route intraperitoneal; settings: in vivo
In short: (§1)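 P-388 leukemia ascitic fluid inoculated ip. Compound given ip as a suspension in Klucel (hydroxypropylcellulose), once daily for nine doses beginning 24 h post-inoculation. Acute toxicity assessed as toxicity-day survivors per group. Survival was followed up to 30 days, with 30-day survival counted as "cure". Follows NCI screening protocols.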

P388 [2] = test: Antitumor activity against mouse P388 cells allografted in male CDF1 mouse assessed as disease cures by measuring 30-days host survival at 100 mg/kg, ip administered daily for 9 days as Klucel suspension starting 24 hrs after tumor inoculation relative to control; type: functional; settings: route intraperitoneal
In short: (§2)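 P388 leukemia given as an ascitic fluid cell inoculum, ip, to mice of the strain and sex in each line. Nine daily ip doses were given in a Klucel (hydroxypropylcellulose) suspension, starting 24 h after inoculation. Read-out is median survival time as %T/C, with >125 taken as significant; a "cure" means 30-day survival.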

P388 [3] = test: Antitumor activity against mouse P388 cells allografted in male CDF1 mouse assessed as change in body weight at 50 mg/kg, ip administered daily for 9 days as Klucel suspension starting 24 hrs after tumor inoculation; type: functional; settings: route intraperitoneal
In short: (§3)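 Ascitic fluid carrying P388 cells was inoculated ip. Compound was given ip in nine daily doses, starting 24 h after inoculation, in Klucel (hydroxypropylcellulose) suspension or in saline with Tween-80. Body-weight difference (treated minus control) was recorded on day 5. Survival was scored as %T/C of median survival time, and 30-day survival counted as cure.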

L1210 [4] = test: Antileukemic activity against mouse L1210 cells allografted in female BDF1 mouse assessed as host mean survival time at 25 mg/kg, ip administered daily for 9 days as Klucel suspension starting 24 hrs after tumor inoculation relative to control; type: functional; settings: route intraperitoneal
In short: (§4)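 L1210 leukemia given as an ascitic fluid cell inoculum, ip, to mice of the strain and sex in each line. Test material was given ip for nine daily doses starting 24 h after inoculation, in a Klucel (hydroxypropylcellulose) suspension. Read-out is mean survival time as %T/C versus controls, with >125 taken as significant.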

L1210 [5] = test: Antileukemic activity against mouse L1210 cells allografted in female BDF1 mouse assessed as host mean survival time at 12.5 mg/kg, ip administered daily for 9 days as Klucel suspension starting 24 hrs after tumor inoculation relative to control; type: functional; settings: route intraperitoneal; in short: as §4
P388 [6] = test: Antitumor activity against mouse P388 cells allografted in male CDF1 mouse assessed as change in body weight at 12.5 mg/kg, ip administered daily for 9 days as Klucel suspension starting 24 hrs after tumor inoculation; type: functional; settings: route intraperitoneal; in short: as §3
P388 [7] = test: Antitumor activity against mouse P388 cells allografted in male CDF1 mouse assessed as change in body weight at 100 mg/kg, ip administered daily for 9 days as Klucel suspension starting 24 hrs after tumor inoculation; type: functional; settings: route intraperitoneal; in short: as §3
L1210 [8] = test: Antileukemic activity against mouse L1210 cells allografted in male CDF1 mouse assessed as host mean survival time at 100 mg/kg, ip administered daily for 9 days as Klucel suspension starting 24 hrs after tumor inoculation relative to control; type: functional; settings: route intraperitoneal; in short: as §4
L1210 [9] = test: Antileukemic activity against mouse L1210 cells allografted in male CDF1 mouse assessed as host mean survival time at 200 mg/kg, ip administered daily for 9 days as Klucel suspension starting 24 hrs after tumor inoculation relative to control; type: functional; settings: route intraperitoneal; in short: as §4
L1210 [10] = test: Antileukemic activity against mouse L1210 cells allografted in female BDF1 mouse assessed as change in body weight at 50 mg/kg, ip administered daily for 9 days as Klucel suspension starting 24 hrs after tumor inoculation; type: functional; settings: route intraperitoneal
In short: (§5)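 Ascitic fluid carrying L1210 cells was inoculated ip. Compound was given ip as a Klucel (hydroxypropylcellulose) suspension in nine daily doses, starting 24 h after inoculation. Body-weight difference (treated minus control) was recorded on day 5. Survival was scored as %T/C of mean survival time.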

Mus musculus [11] = test: Toxicity in male CDF1 mouse allografted with mouse P388 cells assessed as animal survival at 50 mg/kg, ip administered daily for 9 days as Klucel suspension starting 24 hrs after tumor inoculation; type: organism-based; set-up: dose 50 mg/kg, route intraperitoneal; settings: in vivo; in short: as §1
Mus musculus [12] = test: Toxicity in female BDF1 mouse allografted with mouse L1210 cells assessed as animal survival at 12.5 mg/kg, ip administered daily for 9 days as Klucel suspension starting 24 hrs after tumor inoculation measured on fifth day; type: organism-based; set-up: dose 12.5 mg/kg, route intraperitoneal; settings: in vivo
In short: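 Female BDF1 mice bearing ip ascitic L1210 inoculum got nine daily ip doses in a Klucel suspension, starting 24 h after tumor inoculation. Toxicity was scored as toxicity-day survivors out of the group, recorded on the fifth day. Animal weight difference (T − C) was also tabulated.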

Mus musculus [13] = test: Toxicity in female BDF1 mouse allografted with mouse L1210 cells assessed as animal survival at 25 mg/kg, ip administered daily for 9 days as Klucel suspension starting 24 hrs after tumor inoculation measured on fifth day; type: organism-based; set-up: dose 25 mg/kg, route intraperitoneal; settings: in vivo
In short: (§6)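 L1210 leukemia passaged as ascitic fluid and inoculated ip. Test agent given ip as a Klucel (hydroxypropylcellulose) suspension, nine daily doses starting 24 h after tumor inoculation. Acute toxicity read as toxicity-day survivors per group (out of 6), recorded on day 5. Animal weight difference T − C was also recorded. Follows NCI screening protocols.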

L1210 [14] = test: Antileukemic activity against mouse L1210 cells allografted in male CDF1 mouse assessed as change in body weight at 100 mg/kg, ip administered daily for 9 days as Klucel suspension starting 24 hrs after tumor inoculation; type: functional; settings: route intraperitoneal; in short: as §5
P388 [15] = test: Antitumor activity against mouse P388 cells allografted in male CDF1 mouse assessed as change in body weight at 25 mg/kg, ip administered daily for 9 days as Klucel suspension starting 24 hrs after tumor inoculation; type: functional; settings: route intraperitoneal; in short: as §3
P388 [16] = test: Antitumor activity against mouse P388 cells allografted in male CDF1 mouse assessed as disease cures by measuring 30-days host survival at 25 mg/kg, ip administered daily for 9 days as Klucel suspension starting 24 hrs after tumor inoculation relative to control; type: functional; settings: route intraperitoneal; in short: as §2
L1210 [17] = test: Antileukemic activity against mouse L1210 cells allografted in female BDF1 mouse assessed as change in body weight at 12.5 mg/kg, ip administered daily for 9 days as Klucel suspension starting 24 hrs after tumor inoculation; type: functional; settings: route intraperitoneal; in short: as §5
L1210 [18] = test: Antileukemic activity against mouse L1210 cells allografted in female BDF1 mouse assessed as change in body weight at 25 mg/kg, ip administered daily for 9 days as Klucel suspension starting 24 hrs after tumor inoculation; type: functional; settings: route intraperitoneal; in short: as §5
Mus musculus [19] = test: Toxicity in male CDF1 mouse allografted with mouse L1210 cells assessed as animal survival at 200 mg/kg, ip administered daily for 9 days as Klucel suspension starting 24 hrs after tumor inoculation measured on fifth day; type: organism-based; set-up: dose 200 mg/kg, route intraperitoneal; settings: in vivo; in short: as §6
L1210 [20] = test: Antileukemic activity against mouse L1210 cells allografted in female BDF1 mouse assessed as host mean survival time at 50 mg/kg, ip administered daily for 9 days as Klucel suspension starting 24 hrs after tumor inoculation relative to control; type: functional; settings: route intraperitoneal; in short: as §4
Mus musculus [21] = test: Toxicity in female BDF1 mouse allografted with mouse L1210 cells assessed as animal survival at 50 mg/kg, ip administered daily for 9 days as Klucel suspension starting 24 hrs after tumor inoculation measured on fifth day; type: organism-based; set-up: dose 50 mg/kg, route intraperitoneal; settings: in vivo; in short: as §6
Mus musculus [22] = test: Toxicity in male CDF1 mouse allografted with mouse L1210 cells assessed as animal survival at 100 mg/kg, ip administered daily for 9 days as Klucel suspension starting 24 hrs after tumor inoculation measured on fifth day; type: organism-based; set-up: dose 100 mg/kg, route intraperitoneal; settings: in vivo; in short: as §6
L1210 [23] = test: Antileukemic activity against mouse L1210 cells allografted in male CDF1 mouse assessed as change in body weight at 200 mg/kg, ip administered daily for 9 days as Klucel suspension starting 24 hrs after tumor inoculation; type: functional; settings: route intraperitoneal; in short: as §5
P388 [24] = test: Antitumor activity against mouse P388 cells allografted in male CDF1 mouse assessed as disease cures by measuring 30-days host survival at 50 mg/kg, ip administered daily for 9 days as Klucel suspension starting 24 hrs after tumor inoculation relative to control; type: functional; settings: route intraperitoneal; in short: as §2
[25] = Cytotoxicity against human 9KB cells treated as ethanol solution; type: functional; settings: read-out: ED50 (the source's name)
In short: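 Compound applied as an ethanol solution; activity read out as ED50 under the general screening protocol.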

Mus musculus [26] = test: Toxicity in male CDF1 mouse allografted with mouse P388 cells assessed as animal survival at 25 mg/kg, ip administered daily for 9 days as Klucel suspension starting 24 hrs after tumor inoculation; type: organism-based; set-up: dose 25 mg/kg, route intraperitoneal; settings: in vivo; in short: as §1
P388 [27] = test: Antitumor activity against mouse P388 cells allografted in male CDF1 mouse assessed as disease cures by measuring 30-days host survival at 12.5 mg/kg, ip administered daily for 9 days as Klucel suspension starting 24 hrs after tumor inoculation relative to control; type: functional; settings: route intraperitoneal; in short: as §2

For `CNC(=O)OCc1c(COC(=O)NC)c(-c2ccc(Cl)c(Cl)c2)n2c1CCC2`, the Activity (Mus musculus [1]) was “Non-toxic”, the T/C (P388 [2]) was 188% and the Activity (P388 [3]) was -2.5 g. The T/C (L1210 [4]) was 109%, the T/C (L1210 [5]) was 106% and the Activity (P388 [6]) was 1.6 g. It also gave an Activity (P388 [7]) of -1.9 g, a T/C (L1210 [8]) of 74% and a T/C (L1210 [9]) of 63%. For the same compound, the Activity (L1210 [10]) was -3 g, the Activity (Mus musculus [11]) was “Non-toxic” and the Activity (Mus musculus [12]) was “Non-toxic”. For the same compound, the Activity (Mus musculus [13]) was “Non-toxic”, the Activity (L1210 [14]) was -4.3 g and the Activity (P388 [15]) was -0.4 g. It also gave a T/C (P388 [16]) of 160%, an Activity (L1210 [17]) of -1.5 g and an Activity (L1210 [18]) of -1.3 g. The Activity (Mus musculus [19]) was “Non-toxic”, the T/C (L1210 [20]) was 124% and the Activity (Mus musculus [21]) was “Non-toxic”. For the same compound, the Activity (Mus musculus [22]) was “Non-toxic”, the Activity (L1210 [23]) was -4.8 g and the T/C (P388 [24]) was 155%. The EC50 [25] was greater than 2.7 µg/mL, the Activity (Mus musculus [26]) was “Non-toxic” and the T/C (P388 [27]) was 153%.
